Activity calls are given as the source filed them. The calls are words filed in the database; no cut-off is given here.

These results are taken from ChEMBL document CHEMBL3407383, “Design, synthesis and biological profile of new inhibitors of multidrug resistance associated proteins carrying a polycyclic scaffold” (Eur J Med Chem, 2015).

Series [1] has as its target T1, ATP-dependent translocase ABCB1 (Homo sapiens, UniProt P08183). In words: Reversal of human MDR1-mediated drug efflux in mouse L5178 cells using rhodamine 123 as substrate assessed as fluorescence activity ratio at 4 uM incubated for 10 mins prior to substrate addition measured after 20 mins by FACScan flow cytometry relative to control. Format: cell-based. The settings on record: l5178, 20 min. Background: A flow cytometer gives signals particle by particle.

A short description of series [2]: Cytotoxicity against human HL60R cells assessed as effect on cell cycle at 10 uM. The format is cell-based.
Series [3] addresses T2, Multidrug resistance protein 1/Multidrug resistance associated protein 1 (Homo sapiens, UniProt P33527+P08183). Put plainly: Inhibition of MDR1/MRP1 overexpressed in doxorubicin-resistant human HL60R cells assessed as DXR accumulation at 0.4 uM incubated for 2 hrs prior to DXR challenge measured after 2 hrs by fluorescence assay relative to control. Format: cell-based. The method, boiled down:
(§1)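 HL60 and HL60R cells (2.5 × 10^5 cells/mL) preincubated 2 h with compound, then 2 h with 10 µM DXR. Washed twice in cold PBS, resuspended at 1 × 10^6 cells/mL. Anthracycline fluorescence read immediately by flow cytometry (excitation 488 nm, emission 600 nm, log scale). Mean ± SD, ≥3 independent experiments; one-way ANOVA versus HL60R.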

A short description of series [4]: Cytotoxicity against human HL60 cells assessed as cell viability at 10 uM by MTT assay. Format: cell-based. The settings on record: hl-60, 10 µM.
Series [5] has as its system HL60R. Put plainly: Potentiation of doxorubicin-induced cell cycle arrest in human HL60R cells assessed as accumulation at G2/M phase at 10 uM after 24 hrs by propidium iodide staining-based flow cytometry. Format: functional. The method, boiled down: (§2)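 HL60R cells treated with compound plus 10 µM DXR for 24 and 48 h. Fixed in 70% ice-cold ethanol at -20 °C overnight, stained with PI 5 µg/mL plus DNase-free RNase A 10 µg/mL in PBS, 30 min at 37 °C in the dark. PI red fluorescence acquired on a linear scale at 600 nm by flow cytometry.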

Series [6] concerns HL60R. In words: Potentiation of doxorubicin-induced cytotoxicity in human HL60R cells at 10 uM incubated for 2 hrs prior to doxorubicin challenge measured after 24 hrs by trypan blue staining-based haemocytometry. The format is functional, cell-based. Put shortly:
(§3)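 HL60R cells seeded at 1.5 × 10^5 cells/mL; after 24 h, exposed to compound (10 µM) for 2 h, then 10 µM DXR added. Viable cells counted by Trypan Blue exclusion in a Bürker haemocytometer at 24 and 48 h. Mean ± SD, at least three independent experiments.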

For series [7], the target named is T2, Multidrug resistance protein 1/Multidrug resistance associated protein 1. In words: Inhibition of MDR1/MRP1 overexpressed in doxorubicin-resistant human HL60R cells assessed as DXR accumulation at 10 uM incubated for 2 hrs prior to DXR challenge measured after 2 hrs by fluorescence assay relative to control. The format is cell-based. Put shortly: as §1
The nature of series [8]: Lipophilicity, log P of the compound. The format is physicochemical. The following applies: octanol/water.
In series [9] the target is T2, Multidrug resistance protein 1/Multidrug resistance associated protein 1. In words: Activity at human MDR1/MRP1 overexpressed in doxorubicin-resistant human HL60R cells assessed as ATP consumption at 10 uM after 2 hrs by luminescence assay (reference value: 6350 +/- 303 RLU). Format: cell-based. The method, boiled down: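 HL60R cells at 2.5 × 10^5 cells/mL exposed to 10 µM compound (DMSO solution) for 2 h at 37 °C, 5% CO2; washed twice in cold PBS, resuspended at 1 × 10^6 cells/mL. 1 × 10^5 cells lysed in swab by 20 s agitation; ATP read by luciferase/d-luciferin bioluminescence on a luminometer.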

Series [10] in a line: Cytotoxicity against human HL60 cells assessed as effect on cell cycle at 10 uM. The following applies: hl-60, 10 µM. Format: cell-based.
Series [11] deals with T1, ATP-dependent translocase ABCB1. In words: Reversal of human MDR1-mediated drug efflux in mouse L5178 cells using rhodamine 123 as substrate assessed as fluorescence activity ratio at 40 uM incubated for 10 mins prior to substrate addition measured after 20 mins by FACScan flow cytometry relative to control. Format: cell-based. The following applies: l5178, 20 min.
Series [12] is described as follows: Cytotoxicity against human HL60R cells assessed as cell viability at 10 uM by MTT assay. Format: cell-based.
Series [13] in a line: Cell cycle arrest in human HL60R cells assessed as exit from mitosis at 10 uM after 24 hrs by propidium iodide staining-based flow cytometry. The format is functional. The method, boiled down:
as §2

The subject of series [14] is HL60R. Put plainly: Induction of apoptosis in human HL60R cells assessed as nuclear fragmentation at 10 uM after 48 hrs by […] staining-based fluorescence microscopy.
Series [15] is described as follows: Cell cycle arrest in human HL60R cells assessed as accumulation at G2/M phase at 10 uM after 24 hrs by propidium iodide staining-based flow cytometry. The format is functional. The method, boiled down: as §2
The test system of series [16] is HL60R. Put plainly: Induction of apoptosis in human HL60R cells assessed as chromatin condensation at 10 uM after 48 hrs by […] staining-based fluorescence microscopy. Format: functional, cell-based. Put shortly:
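HL60R cells co-treated 48 h with 10 µM compound plus 10 µM DXR. Cytospun onto slides (150 g, 5 min), PBS-washed, fixed in 4% paraformaldehyde, permeabilized with 0.5% Triton X-100 for 5 min at 4 °C, stained with Hoechst 0,1 mg/mL. Nuclear morphology examined by fluorescence microscopy.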

The target in series [17] is T1, ATP-dependent translocase ABCB1. In words: Reversal of human MDR1-mediated drug efflux in mouse L5178 cells using rhodamine 123 as substrate assessed as fluorescence activity ratio at 0.8 uM incubated for 10 mins prior to substrate addition measured after 20 mins by FACScan flow cytometry relative to control. The format is cell-based. The settings on record: l5178, 20 min. Put shortly: (§4)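 L5178 MDR1-transfected and parental mouse lymphoma cells at 2 × 10^6/mL in serum-free McCoy's 5A. Preincubated with compound (0.4–40 µM) for 10 min at room temperature, then rhodamine-123 (5.2 µM final) added for 20 min at 37 °C; washed twice, resuspended in PBS, read by flow cytometry. Verapamil as positive control. R = (MDR treated/MDR control)/(parental treated/parental control).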

Series [18] has the same target. In words: Reversal of human MDR1-mediated drug efflux in mouse L5178 cells using rhodamine 123 as substrate assessed as fluorescence activity ratio at 0.4 uM incubated for 10 mins prior to substrate addition measured after 20 mins by FACScan flow cytometry relative to control. The settings on record: l5178, 20 min. Format: cell-based. Put shortly:
as §4

Series [19] has as its system HL60R. Put plainly: Potentiation of doxorubicin-induced cell cycle arrest in human HL60R cells assessed as accumulation at G0/G1 phase at 10 uM after 24 hrs by propidium iodide staining-based flow cytometry. The format is functional. Put shortly: as §2
In series [20] the target is T1, ATP-dependent translocase ABCB1. Put plainly: Reversal of human MDR1-mediated drug efflux in mouse L5178 cells using rhodamine 123 as substrate at 40 uM incubated for 10 mins prior to substrate addition by FACScan flow cytometry relative to verapamil. Format: cell-based. The following applies: l5178, 10 min. Put shortly:
as §4

Series [21] deals with HL60R. Put plainly: Potentiation of doxorubicin-induced cytotoxicity in human HL60R cells at 10 uM incubated for 2 hrs prior to doxorubicin challenge measured after 24 to 48 hrs by trypan blue staining-based haemocytometry. Format: functional, cell-based. The method, boiled down:
as §3

For series [22], the system named is HL60R. In words: Potentiation of doxorubicin-induced cell cycle arrest in human HL60R cells assessed as exit from mitosis at 10 uM after 48 hrs by propidium iodide staining-based flow cytometry. The format is functional. The method, boiled down:
as §2

Series [23] deals with HL60R. Put plainly: Potentiation of doxorubicin-induced cytotoxicity in human HL60R cells assessed as restart of cell growth at 10 uM incubated for 2 hrs prior to doxorubicin challenge measured after 24 hrs by trypan blue staining-based haemocytometry relative to control. The format is functional. Put shortly: as §3
For series [24], the system named is HL60R. Put plainly: Potentiation of doxorubicin-induced cytotoxicity in human HL60R cells assessed as impairment of cell growth at 10 uM incubated for 2 hrs prior to doxorubicin challenge measured up to 24 hrs by trypan blue staining-based haemocytometry. The format is functional. Put shortly:
as §3

T1 sequence (P08183 whole entry): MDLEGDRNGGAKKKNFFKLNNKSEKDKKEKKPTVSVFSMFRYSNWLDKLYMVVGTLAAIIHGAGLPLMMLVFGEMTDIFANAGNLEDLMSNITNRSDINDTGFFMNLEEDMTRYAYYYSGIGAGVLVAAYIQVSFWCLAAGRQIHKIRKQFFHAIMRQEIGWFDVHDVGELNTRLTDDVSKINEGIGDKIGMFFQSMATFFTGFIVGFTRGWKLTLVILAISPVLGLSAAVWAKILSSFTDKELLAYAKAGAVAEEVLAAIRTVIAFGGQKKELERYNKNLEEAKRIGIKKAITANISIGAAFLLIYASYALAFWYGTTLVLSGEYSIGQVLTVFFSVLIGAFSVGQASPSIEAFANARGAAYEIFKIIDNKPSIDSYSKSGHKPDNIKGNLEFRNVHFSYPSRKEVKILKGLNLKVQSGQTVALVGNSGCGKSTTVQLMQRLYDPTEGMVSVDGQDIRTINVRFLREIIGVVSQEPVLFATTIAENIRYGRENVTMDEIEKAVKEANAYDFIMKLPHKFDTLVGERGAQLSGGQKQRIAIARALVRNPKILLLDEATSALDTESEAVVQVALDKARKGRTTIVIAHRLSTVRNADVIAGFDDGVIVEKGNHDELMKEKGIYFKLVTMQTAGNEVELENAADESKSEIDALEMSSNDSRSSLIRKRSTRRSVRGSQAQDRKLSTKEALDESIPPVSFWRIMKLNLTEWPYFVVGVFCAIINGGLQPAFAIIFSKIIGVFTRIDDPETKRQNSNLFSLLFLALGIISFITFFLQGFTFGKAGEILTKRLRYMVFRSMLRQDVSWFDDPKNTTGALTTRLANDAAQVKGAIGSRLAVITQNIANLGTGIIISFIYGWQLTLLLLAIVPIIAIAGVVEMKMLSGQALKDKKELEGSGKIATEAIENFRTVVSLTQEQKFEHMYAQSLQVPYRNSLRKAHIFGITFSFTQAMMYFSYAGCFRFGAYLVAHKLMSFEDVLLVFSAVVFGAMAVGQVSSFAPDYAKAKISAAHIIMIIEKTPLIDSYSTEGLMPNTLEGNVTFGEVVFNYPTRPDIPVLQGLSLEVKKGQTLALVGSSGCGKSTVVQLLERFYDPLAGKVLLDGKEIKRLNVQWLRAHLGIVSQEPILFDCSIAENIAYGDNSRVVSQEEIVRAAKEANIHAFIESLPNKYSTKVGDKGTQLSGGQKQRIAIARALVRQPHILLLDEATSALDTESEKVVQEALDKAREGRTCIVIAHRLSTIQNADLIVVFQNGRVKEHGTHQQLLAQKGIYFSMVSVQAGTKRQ

For the molecule `O=C1[C@@H]2[C@H]3c4ccccc4[C@H](c4ccccc43)[C@@H]2C(=O)N1CC#CCN1CCC(n2c(=O)[nH]c3ccccc32)CC1`, the figures for the Ratio in [1] and in series [11] were 6.39 and 44.6, respectively. In addition, the Activity result in [2], in [4], in [10] and in series [12] was “Non-toxic” each time. In addition, the “inhibition (INH)” value in [3] and in series [7] was “Not Active” throughout. Also, the result in the series on HL60R [5] and in the series on HL60R [6] was Active. In [8], the lipophilicity (logP) (as a rule, a log measure of how a compound divides between an organic and an aqueous phase) was 2.54. In series [9], the RLU came to 4363.
On to `C#CCN1C(=O)[C@@H]2[C@H]3c4ccccc4[C@H](c4ccccc43)[C@@H]2C1=O`, for which the “inhibition (INH)” value in [7] is “Not Active”.
On to `COc1cccc2c1C(=O)c1c(O)c3c(c(O)c1C2=O)C[C@@](O)(C(=O)CO)C[C@@H]3O[C@H]1C[C@H](N)[C@H](O)[C@H](C)O1`, for which the outcome in [13] was inactive. Besides, the result (in the series on HL60R [14]; in series [15]; in the series with HL60R [16]) was Active.
With `O=C1[C@@H]2[C@H]3c4ccccc4[C@H](c4ccccc43)[C@@H]2C(=O)N1CC#CCN1CCN(Cc2ccccc2)CC1`, the Ratio in [1] was 54.832; in series [17], 7.76; in [18] it was 2.62; in [11], 85.46; in series [20], 15. In addition, the Activity result in series [2], in [4], in series [10] and in series [12] was “Non-toxic” throughout. Besides, the entries for the “inhibition (INH)” value in [3] and in series [7] were “Not Active” and “Active”, respectively. This molecule also registered a logP in series [8] of 2.54. Besides, the result in the series on HL60R [19] and in the series on HL60R [21] was Active. Further, the RLU in series [9] is on record as 3957.
On to `CN1CCN(CC#CCN2C(=O)[C@@H]3[C@H]4c5ccccc5[C@H](c5ccccc54)[C@@H]3C2=O)CC1`, for which the result in the series with HL60R [22] and in the series on HL60R [23] was inactive. Besides, the results for the Ratio in series [1] and in series [11] were 9.59 and 64.74, respectively. For the same molecule, the Activity result in [2], in [4], in series [10] and in series [12] was “Non-toxic” throughout. Moreover, the “inhibition (INH)” value in [3] and in [7] was “Not Active” each time. Moreover, the outcome in the series on HL60R [5] and in the series on HL60R [24] was Active. In [8], this molecule came in with a logP of 2.54. In series [9], the RLU worked out at 3429.
With `O=C1[C@@H]2[C@H]3c4ccccc4[C@H](c4ccccc43)[C@@H]2C(=O)N1CC#CCN1CCN(C(c2ccc(F)cc2)c2ccc(F)cc2)CC1`, the Ratio came to 28.27 in [1], 8.22 in [17], 5.19 in series [18] and 33.38 in series [11]. Further, the Activity result in series [2], in series [4], in [10] and in series [12] was “Non-toxic” each time. Further, the entries for the “inhibition (INH)” value in series [3] and in [7] were “Not Active” and “Active”, respectively. The molecule further displayed a logP in series [8] of 6.3. Also, the result in the series on HL60R [19] and in the series with HL60R [21] was Active. Also, the RLU in series [9] was 4276.
For `O=C1[C@@H]2[C@H]3c4ccccc4[C@H](c4ccccc43)[C@@H]2C(=O)N1CC#CCN1CCN(c2ccccc2)CC1`, the outcome in the series with HL60R [22] and with HL60R [23] was inactive. For the same molecule, the Ratio in series [1] was found to be 7.56; in series [11], 11.52; in series [20], 2. Moreover, the Activity entry in series [2], in series [4], in series [10] and in series [12] was “Non-toxic” throughout. Also, the “inhibition (INH)” value in [3] and in [7] was “Not Active” in each case. In addition, the outcome in the series on HL60R [5] and in the series with HL60R [24] was Active. The same molecule returned a logP in series [8] of 2.54. Moreover, in [9], the RLU was 3650.
For the molecule `COc1ccc(CCN(C)CC#CCN2C(=O)[C@@H]3[C@H]4c5ccccc5[C@H](c5ccccc54)[C@@H]3C2=O)cc1OC`, the Activity result in series [2], in [4], in [10] and in series [12] was “Toxic” each time. For the same molecule, the “inhibition (INH)” value in series [3] is “Not Active”. In addition, the result in the series with HL60R [19] and in the series with HL60R [21] was Active. Besides, the RLU in series [9] is recorded as 2612.
